Measured values of several laboratories.
Protocols differ between the studies behind these lines.
Read-out: enzyme activity
Mode: inhibitor
KIT: Mast/stem cell growth factor receptor Kit (KIT, Homo sapiens, UniProt P10721)
KIT D816V: Mast/stem cell growth factor receptor Kit (KIT, Homo sapiens, UniProt P10721, D816V)

target | method | tested at | inhibition | SMILES
KIT |  | 1 µM | < 20% | CCCS(=O)(=O)Nc1ccc(F)c(C(=O)c2c[nH]c3ncc(-c4ccc(Cl)cc4)cc23)c1F
KIT |  | 1 µM | 8% | COc1cc2ncnc(Nc3ccc(Oc4ccccc4)c(C)c3C)c2cc1OC
KIT D816V |  | 10 µM | -1% | CS(=O)(=O)Nc1cccc(-c2csc(NC(=O)CSc3nc4nccnc4c(=O)n3CCc3ccccc3)n2)c1
Mast/stem cell growth factor receptor Kit (KIT, Homo sapiens, UniProt P10721, V654A) |  | 0.1 µM | -0.5% | CC/C(=N\NC(=O)NCc1cccc(O)c1)c1ccc(O)c(C)c1O
KIT |  | 1 µM | 2% | C=CC(=O)Nc1cc(Nc2nccc(Nc3cc(Cl)c(F)cc3C(C)(C)O)n2)c(OC)cc1N1CC[C@@H](N(C)C)C1
Mast/stem cell growth factor receptor Kit (KIT, Homo sapiens, UniProt P10721, V560G) | radiometric | 1 µM | 92% | CNC(=O)c1cc2c(Oc3ccc(NC(=O)C4(C(=O)Nc5ccc(F)cc5)CC4)cc3)ccnc2cc1OC
KIT D816V |  | 10 µM | 6% | O=C(CSc1nc2nccnc2c(=O)n1CCc1ccccc1)Nc1nccs1
KIT | FRET | 0.1 µM | 1% | CN(C)C1CCN(CC#Cc2nn(C3CCCC3)c3nc(NCc4ccccc4)ncc23)C1 (stereo not shown)
KIT |  | 1 µM | -1% | COc1cc2ncnc(Nc3ccc(Oc4ccccc4)cc3C)c2cc1OC
Mast/stem cell growth factor receptor Kit (KIT, Homo sapiens, UniProt P10721, T670I) |  | 0.1 µM | 3% | COc1cc(-c2cc(-c3ccc(N4CCNCC4)cc3)cnc2N)cc(OC)c1OC
